The target of experiment [1] is T1, GABA transporter 2 (Mus musculus, UniProt P31651).
T1 sequence (P31651 whole entry): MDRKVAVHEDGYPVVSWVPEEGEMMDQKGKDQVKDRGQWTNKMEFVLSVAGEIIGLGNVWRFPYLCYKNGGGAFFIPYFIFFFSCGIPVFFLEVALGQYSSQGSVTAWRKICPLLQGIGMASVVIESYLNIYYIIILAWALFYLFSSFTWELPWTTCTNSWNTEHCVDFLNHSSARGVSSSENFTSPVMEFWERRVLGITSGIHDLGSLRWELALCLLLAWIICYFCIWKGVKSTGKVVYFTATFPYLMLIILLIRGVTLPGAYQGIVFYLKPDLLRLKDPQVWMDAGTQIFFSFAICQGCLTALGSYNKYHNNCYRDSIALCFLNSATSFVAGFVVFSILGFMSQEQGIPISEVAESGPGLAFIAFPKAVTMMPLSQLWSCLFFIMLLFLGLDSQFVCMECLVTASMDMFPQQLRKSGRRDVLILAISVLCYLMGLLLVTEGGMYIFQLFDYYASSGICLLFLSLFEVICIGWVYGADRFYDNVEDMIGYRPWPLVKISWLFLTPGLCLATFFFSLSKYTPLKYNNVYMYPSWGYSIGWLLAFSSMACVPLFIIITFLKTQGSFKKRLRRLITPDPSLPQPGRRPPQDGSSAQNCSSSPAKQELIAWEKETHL
The experiment can be described thus: Inhibition of [3H]GABA uptake at mouse GAT2 expressed in HEK293 cells after 3 mins by scintillation counting analysis. In kind it is cell-based. An outline of the steps:
(§1)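 Uptake measured in primary mouse cortical astrocyte or neuron cultures, or in cells stably overexpressing the respective recombinant mGAT. Cells were incubated at 37 °C in phosphate-buffered saline with [3H]GABA (1 μCi/mL), 1 μM GABA and increasing inhibitor concentrations. After 3 min, uptake was stopped by automated washing. Cells were solubilized in scintillant, radioactivity was counted, and inhibition curves were analyzed.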

For experiment [2], the target named is T2, GABA transporter 3 (Mus musculus, UniProt P31649).
T2 sequence (P31649 whole entry): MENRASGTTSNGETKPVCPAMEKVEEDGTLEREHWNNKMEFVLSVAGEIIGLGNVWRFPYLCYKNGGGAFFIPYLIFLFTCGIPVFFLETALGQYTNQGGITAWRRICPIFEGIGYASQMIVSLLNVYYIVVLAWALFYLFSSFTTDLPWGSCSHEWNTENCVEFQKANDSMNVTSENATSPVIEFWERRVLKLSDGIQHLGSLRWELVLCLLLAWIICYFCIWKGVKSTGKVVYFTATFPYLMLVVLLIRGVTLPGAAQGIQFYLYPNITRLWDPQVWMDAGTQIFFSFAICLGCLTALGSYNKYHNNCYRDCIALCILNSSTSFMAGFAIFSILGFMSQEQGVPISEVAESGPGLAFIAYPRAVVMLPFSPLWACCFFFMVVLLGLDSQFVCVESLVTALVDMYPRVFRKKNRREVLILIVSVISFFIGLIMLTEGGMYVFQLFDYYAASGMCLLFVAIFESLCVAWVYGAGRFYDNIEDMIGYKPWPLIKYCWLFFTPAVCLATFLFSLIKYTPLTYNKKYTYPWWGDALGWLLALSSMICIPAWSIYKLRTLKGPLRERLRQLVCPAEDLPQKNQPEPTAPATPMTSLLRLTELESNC
The experiment can be described thus: Inhibition of [3H]GABA uptake at mouse GAT3 expressed in HEK293 cells after 3 mins by scintillation counting analysis. In kind it is cell-based. In short, it runs like this: as §1

Experiment [3] has as its target Sodium- and chloride-dependent GABA transporter 1 (Mus musculus, UniProt P31648). The experiment can be described thus: Inhibition of [3H]GABA uptake at mouse GAT1 expressed in HEK293 cells after 3 mins by scintillation counting analysis. In kind it is cell-based. In short, it runs like this:
as §1

Experiment [4] concerns the target T3, GABA transporter 4 (Mus musculus, UniProt P31650).
T3 sequence (P31650 whole entry): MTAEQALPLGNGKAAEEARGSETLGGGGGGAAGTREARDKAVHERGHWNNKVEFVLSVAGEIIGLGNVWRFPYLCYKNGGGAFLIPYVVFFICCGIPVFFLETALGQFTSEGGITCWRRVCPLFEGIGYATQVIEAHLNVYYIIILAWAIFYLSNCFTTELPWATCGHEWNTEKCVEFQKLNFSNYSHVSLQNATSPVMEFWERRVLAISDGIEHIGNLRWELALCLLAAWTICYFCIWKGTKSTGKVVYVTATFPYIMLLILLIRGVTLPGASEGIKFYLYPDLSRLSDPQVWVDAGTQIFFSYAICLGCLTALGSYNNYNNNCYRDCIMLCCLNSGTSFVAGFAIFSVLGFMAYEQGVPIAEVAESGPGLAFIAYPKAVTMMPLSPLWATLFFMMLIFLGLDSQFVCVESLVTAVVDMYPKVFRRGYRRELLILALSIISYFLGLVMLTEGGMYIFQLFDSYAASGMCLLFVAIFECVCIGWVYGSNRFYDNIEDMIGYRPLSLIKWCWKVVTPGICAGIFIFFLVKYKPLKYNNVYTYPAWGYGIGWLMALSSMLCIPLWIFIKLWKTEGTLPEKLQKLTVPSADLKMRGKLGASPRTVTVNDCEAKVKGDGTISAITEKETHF
The experiment can be described thus: Inhibition of [3H]GABA uptake at mouse GAT4 expressed in HEK293 cells after 3 mins by scintillation counting analysis. In kind it is cell-based. In short, it runs like this:
as §1

For experiment [5], the system named is Mus musculus. The experiment can be described thus: Anticonvulsant activity in ip dosed audiogenic seizure susceptible Frings mouse model after 15 mins. In kind it is functional.
Experiment [6] concerns the target GABA transporter (Mus musculus). The experiment can be described thus: Inhibition of [3H]GABA uptake in mouse astrocytes after 3 mins by scintillation counting analysis.
Experiment [7] shares this target. The experiment can be described thus: Inhibition of [3H]GABA uptake in mouse neurons after 3 mins by scintillation counting analysis.
Experiment [8] concerns Mus musculus. The experiment can be described thus: Anticonvulsant activity in ip dosed audiogenic seizure susceptible Frings mouse model after 60 mins. The settings on record: 1 h. In kind it is functional.

Structures are written as SMILES. Where only a bound is given, the exact number is not on record here.

`Cc1ccsc1C(=CCCN(C)C1C2C=CC(C2)C1C(=O)O)c1sccc1C` (centres undefined): the IC50 in experiment [1] was 144 µM; in experiment [2] (read-out: IC50), more than 300 µM; in experiment [3] it was 40 µM; in experiment [4] (read-out: IC50), more than 300 µM.

Turning to `Cc1ccsc1C(=CCCN(C)C1CCCc2o[nH]c(=O)c21)c1sccc1C` (centres undefined), the IC50 in experiment [2] (read-out: IC50) was more than 300 µM; in experiment [3] it was 7 µM; in experiment [4] (read-out: IC50) it was more than 300 µM.

Regarding `Cc1ccsc1C(=CCCN(C)C1CCCC=C1C(=O)O)c1sccc1C` (centres undefined), the IC50 was 45 µM in experiment [1]; more than 300 µM in experiment [2] (read-out: IC50); 307 µM in experiment [3]; 286 µM in experiment [4] (read-out: IC50); 3470 µM in experiment [4] (read-out: pIC50 (converted)). Moreover, in experiment [5], it took a dose of 20.4 mg/kg to reach the 50% effect level (ED50).

`CNC1CCCc2onc(O)c21` (centres undefined): the IC50 was more than 3000 µM in experiment [1]; more than 3000 µM in experiment [2] (read-out: IC50); 48 µM in experiment [6]; 450 µM in experiment [3]; more than 3000 µM in experiment [4] (read-out: IC50); 405 µM in experiment [7].

With `Cc1ccsc1C(=CCCN1CCC[C@@H](C(=O)O)C1)c1sccc1C` [TIAGABINE], the results for the IC50 in experiment [2] (read-out: IC50), in experiment [3] and in experiment [4] (read-out: IC50) were more than 300 µM, 0.8 µM and 800 µM, respectively. Also, the ED50 in experiment [8] is 1.1 mg/kg.

Consider `Cc1ccsc1C(=CCCN(C)C1CCC=C1C(=O)O)c1sccc1C` (centres undefined), for which the IC50 in experiment [1] was 50 µM; in experiment [2] (read-out: IC50), more than 300 µM; in experiment [3], 17 µM; in experiment [4] (read-out: IC50) it was more than 300 µM.

As to `CNC1C2C=CC(C2)C1C(=O)O` (centres undefined), the IC50 in experiment [2] (read-out: IC50), in experiment [3] and in experiment [4] (read-out: IC50) was more than 500 µM throughout.

Consider `Cc1ccsc1C(=CCCN(C)[C@H]1CCCC[C@@H]1C(=O)O)c1sccc1C` (relative stereo), for which the IC50 in experiment [1] is 36 µM; in experiment [2] (read-out: IC50), more than 300 µM; in experiment [3] it was 273 µM; in experiment [4] (read-out: IC50), more than 300 µM.

On to `Cc1ccsc1C(=CCCN(C)[C@@H]1CCCC[C@@H]1C(=O)O)c1sccc1C` (relative stereo), for which the IC50 in experiment [1] was 50 µM; in experiment [2] (read-out: IC50) it was 281 µM; in experiment [2] (read-out: pIC50 (converted)), 3550 µM; in experiment [3] it was more than 300 µM; in experiment [4] (read-out: IC50) it was more than 300 µM.

Consider `CNC1CCCC=C1C(=O)O` (centres undefined), for which the values for the IC50 in experiment [2] (read-out: IC50), in experiment [3] and in experiment [4] (read-out: IC50) were more than 1000 µM, 423 µM and more than 1000 µM, respectively.

In the case of `CN[C@H]1CCCC[C@H]1C(=O)O` (relative stereo), the IC50 in experiment [1] is more than 3000 µM; in experiment [2] (read-out: IC50), more than 3000 µM; in experiment [6], more than 300 µM; in experiment [3], more than 3000 µM; in experiment [4] (read-out: IC50), more than 3000 µM; in experiment [7], more than 300 µM.

With `CN[C@@H]1CCCC[C@H]1C(=O)O` (relative stereo), the IC50 is more than 3000 µM in experiment [1]; more than 3000 µM in experiment [2] (read-out: IC50); more than 300 µM in experiment [6]; more than 3000 µM in experiment [3]; more than 3000 µM in experiment [4] (read-out: IC50); more than 300 µM in experiment [7].

The values above are taken from ChEMBL document CHEMBL2321777, “Selective mGAT2 (BGT-1) GABA uptake inhibitors: design, synthesis, and pharmacological characterization” (J Med Chem, 2013).
